For assay [1], the system named is CD40. The experiment in a line: Flow cytometry, surface expression of CD40 after Mn2+ activation. It is filed as cell-based, mouse (NOD, BALB/c). Put shortly: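 Flow cytometry on unfractionated PBMC from NOD and BALB/c mice ± Mn2+ activation, stained for CD4, CD40, CD18, CD11a and CD11b with isotype controls (1 to 3 × 10^5 cells). CD40 assessed in CD4hi, CD4lo (Th40) and CD4-negative subsets of the lymphocyte gate, read as overall mean fluorescence intensity. Two-tailed t test.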
For orientation: Flow cytometry measures light scatter and fluorescence of single cells or particles in a stream.

Assay [2] concerns CD18. In words: Flow cytometry, surface expression of CD18 after Mn2+ activation. The format is cell-based, mouse (NOD, BALB/c). In outline:
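Density-medium-purified PBMC from NOD and BALB/c mice, unactivated or Mn2+-activated, stained for CD4, CD40, CD18, CD11a and CD11b against isotype controls; 1 to 3 × 10^5 cells per stain. Lymphocytes gated as CD4hi, CD4lo (Th40) or CD4-negative, then CD18hi and CD18lo populations scored. One-way ANOVA with Tukey's multiple comparisons test.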

For assay [3], the system named is CD11a. In words: Flow cytometry, surface expression of CD11a after Mn2+ activation. The format is cell-based, mouse (NOD, BALB/c). Put shortly: (§1)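 NOD and BALB/c PBMC, isolated over density medium and used without further purification, were stained with or without Mn2+ activation for CD4, CD40, CD18, CD11a and CD11b, with isotype controls (1 to 3 × 10^5 cells per stain). Flow cytometry, lymphocyte gate split into CD4hi (conventional CD4), CD4lo (Th40) and CD4-negative cells. CD11a or CD11b surface expression compared ± Mn2+.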

Assay [4] deals with CD11b. The experiment in a line: Flow cytometry, surface expression of CD11b after Mn2+ activation. The format is cell-based, mouse (NOD, BALB/c). In outline: as §1
Assay [5] has as its system CD69. The experiment in a line: Flow cytometry, surface expression of CD69 after Mn2+ activation. It is filed as cell-based, mouse (NOD, BALB/c). To be noted: PBMC and spleen, Mn2+ 30 min.
Assay [6] relates to CD154. The experiment in a line: Flow cytometry, surface expression of CD154 after Mn2+ activation. The format is cell-based, mouse (NOD, BALB/c). Particulars: PBMC and spleen, Mn2+ 30 min.
Assay [7] concerns CD25. The experiment in a line: Flow cytometry, surface expression of CD25 after Mn2+ activation. It is filed as cell-based, mouse (NOD, BALB/c). To be noted: PBMC and spleen, Mn2+ 30 min.
For assay [8], the system named is CD11a. In words: Control immunoprecipitation. It is filed as binding, mouse (NOD). Particulars: NOD cell lysates; OVA-pep IP, control for KGYY15.
Assay [9] deals with CD11b. The experiment in a line: Control immunoprecipitation. The format is binding, mouse (NOD). To be noted: NOD cell lysates; OVA-pep IP, control for KGYY15.
In assay [10] the test system is CD18. In words: Control immunoprecipitation. It is filed as binding, mouse (NOD). To be noted: NOD cell lysates; OVA-pep IP, control for KGYY15.
The target in assay [11] is FITC-conjugated mouse KGYY15 (mouse). In words: flow cytometry on cells.
In assay [12] the test system is integrin αIIbβ3. To be noted: cited from earlier work.
Assay [13] deals with integrin α5β1 (CD49e/CD29). Particulars: cited from earlier work.
The test system of assay [14] is integrin αMβ2 (CD11b/CD18). Particulars: cited from earlier work.
Setting [15] is: PBMC conventional CD4 T cells, both strains.
Setting [16] is: PBMC, BALB/c Th40, NOD Th40 and CD4-negative cells.
The mark [17] stands for this setting: spleen cells, two mouse strains.
The mark [18] stands for this setting: PBMC, any cell type, either strain.

Consider `[Mn+2]` [Mn^2+, manganese divalent ions], for which the “surface expression of CD40” value in assay [1] (setting [15]) was “did not change surface expression of CD40 or CD18”; in assay [1] (setting [17]) it was “did not reveal any change”. Also, the “percentage of cells expressing CD40 on surface” value in assay [1] (PBMC, NOD and BALB/c) is recorded as “did not increase the percentage of cells expressing CD40”. For the same molecule, the “intensity of CD40 surface expression” value in assay [1] (setting [16]) is listed as “significantly elevated”. Also, the “surface expression of CD18” value is listed as “did not change surface expression of CD40 or CD18” in [2] (setting [15]) and “did not reveal any change” in assay [2] (setting [17]). Besides, the CD18hi population entry in assay [2] (setting [16]) was “decrease in the CD18^hi population”. Besides, in assay [2] (setting [16]), the CD18lo population entry was “corresponding increase in the CD18^lo population”. Besides, the entries for the “surface expression of CD11a” value in assay [3] (setting [18]) and in [3] (setting [17]) were “no change” and “did not reveal any change”, respectively. In addition, the “surface expression of CD11b” value is reported as “no change” in assay [4] (setting [18]) and “did not reveal any change” in [4] (setting [17]). Further, the “surface expression of CD69” value in [5] was “None of the three molecules was affected”. Moreover, in assay [6], the “surface expression of CD154” value was “None of the three molecules was affected”. The “surface expression of CD25” value in assay [7] is recorded as “None of the three molecules was affected”.

In the case of “OVA-peptide: unrelated peptide, the 17-amino-acid OVA (323–339) peptide, control for KGYY15 (KISQAVHAAHAEINEAG; UniProt P01012 323-339, looked up, fragment)”, the “immunoprecipitation of CD11a (control)” value in assay [8] is given as “No CD11a, CD11b, or CD18 was immunoprecipitated”. For the same molecule, the “immunoprecipitation of CD11b (control)” value in [9] was “No CD11a, CD11b, or CD18 was immunoprecipitated”. Besides, the “immunoprecipitation of CD18 (control)” value in assay [10] was “No CD11a, CD11b, or CD18 was immunoprecipitated”.

For “recombinant CD11a/CD18 (R&D Systems cat# 3868-AV-050) (from UniProt P20701 26-1090; P05107 23-700) (complex)”, the percent reduction of KGYY15-FITC staining of NAMALWA cells in assay [11] was 29.4%.

With “recombinant CD11b/CD18 (R&D Systems cat# 4047-AM-050) (from UniProt P11215 17-1104; P05107 23-700) (complex)”, the percent reduction of KGYY15-FITC staining of NAMALWA cells in [11] was determined as 22.7%.

B1: CD154: natural CD40-ligand, whole protein (protein, UniProt P27548 112-260, looked up)
CD40 ligand, soluble form: MQRGDEDPQIAAHVVSEANSNAASVLQWAKKGYYTMKSNLVMLENGKQLTVKREGLYYVYTQVTFCSNREPSSQRPFIVGLWLKPSSGSERILLKAANTHSSSQLCEQQSVHLGGVFELQAGASVFVNVTEASQVIHRVGFSSFGLLKL
As to B1, the binding to integrin result in assay [12], in assay [13] and in assay [14] was “binds” throughout.
